Yeast fitness data for 167 variants are collected here from the RNAGym collection of RNA variant scans (doi:10.1126/science.aae0568).

Sequences and labels used below:
B1: tRNA (parent)
chain: GUUCCGUUGGCGUAAUGGUAACGCGUCUCCCUCCUAAGGAGAAGACUGCGGGUUCGAGUCCCGUACGGAACG

Variants at the floor of the assay were thinned out.

The variants in the series derive from B1. Put plainly: yeast fitness relative to wild type (ratio to wild type); higher = fitter; tRNA-Arg(CCU), competitive growth, 37 C, YPD. The method in brief: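 Variants of the tRNA-Arg(CCU) gene, chemically synthesised with a 3% per-site mutation rate at 69 sites, were placed at the native genomic locus in Saccharomyces cerevisiae. The pooled strains were competed in YPD at 37°C for 24 hours in six parallel replicates. Gene amplicons from the start population and from each end population were read by 100-nucleotide paired-end sequencing. Darwinian fitness relative to wild type came from changes in genotype frequencies; genotypes needed ≥ 100 starting reads, and estimates < 0.5 were set to 0.5.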
Consider U8G C22U C62A, for which the yeast fitness was determined as 0.559.

U8C G52A: the yeast fitness came to 0.765. The same measure for U8G U13C A36C U53C: at most 0.5; for U8G G25C G41C: 0.644. The same measure for U8C U13A U32C A69U: 0.677; for U8G C24G G41A A69U: at most 0.5; for U8G C27U C30A A43C: at most 0.5. As for U8G U35A G41A U54A C55U, the figure is at most 0.5; as for U8G G38A G68U, at most 0.5; as for G9A A21U C34G G39A C55U C61G, at most 0.5. Consider G9A C11A G38C C60G, for which the yeast fitness was at most 0.5.

In the case of U8G G12A U32A G50C G52C C55U, the yeast fitness is at most 0.5. The same measure for U8G C24A C30G A40G: 0.559; for U8C G12A C29U U35G C62U: at most 0.5. As to U8G A15G C24U C29G A45C C60A, the yeast fitness amounted to 0.551. As for U8C U13A C29A C31G, the yeast fitness is at most 0.5. The same measure for U8G U26A A40G A43C C55G C60A: at most 0.5; for U8G C24G C33G A36U C49G C62G C66G A69C: 0.602. As for U8G C27A C61A G67A, the figure is at most 0.5; as for G9A A36U G39A, 0.535. The same measure for U8C U32G C49G: at most 0.5; for G9A C11U C29G: 0.609. Turning to U8G U28A C34G G39C A57G C66U, the yeast fitness is at most 0.5. As for U8G G10C A20G C55U, the figure is at most 0.5; as for U8G U13A A43G U53A G68A, at most 0.5. As for U8G G10A, the figure is at most 0.5; as for G9A A14U C29G C34A U54A, at most 0.5; as for U8C U13A C22G C24G A36U A40C G51C, at most 0.5. The same measure for U8C U19A A57C U64A: at most 0.5; for U8C U26C A37U A57G: at most 0.5; for U8G G10C A20G: at most 0.5. Consider U8G C29A A37U C49A, for which the yeast fitness is at most 0.5.

In the case of U8G C11U, the yeast fitness was found to be 0.646. On to U8C U26A, for which the yeast fitness worked out at 0.884. The same measure for G9A C22A A37U C55G: at most 0.5; for U8G A70U: 0.59. The same measure for U8C U19A A40C G44C G48C U53G: at most 0.5.

With U8G C55A C66U, the yeast fitness is at most 0.5. The same measure for U8C G9A C22U C30A C49A C55A C62U C66U: at most 0.5; for U8C G18A: 0.686; for U8C U13C A36U G38A A65C: at most 0.5.

Turning to U8C G23U A42G C60A, the yeast fitness is at most 0.5. G9A A15G: the yeast fitness was found to be 0.884. The same measure for G9A A42C: 0.855. For the variant G9A A42U, the yeast fitness came out at 0.87.

Turning to G9A A42G, the yeast fitness came out at 0.96. For the variant G9A C11G C55G G63C G67C, the yeast fitness amounted to 0.578. The same measure for G9A A20U: 0.829. As for U8C G17C G58C, the figure is at most 0.5.

For U8G U35C A57C, the yeast fitness is at most 0.5.

On to G9A A20G U59A C66G, for which the yeast fitness is at most 0.5. As for G9A A20G A40C A42U A43C G48A, the figure is at most 0.5.

With G9A A15G A43G C49G U53G, the yeast fitness is 0.553. As for U8G A37U C66U, the figure is at most 0.5. On to U8G C34G C55A C66U, for which the yeast fitness was at most 0.5. As for U8C G25A A36C A70G, the figure is 0.624; as for U8G C60G, at most 0.5. With U8G A21U C27G A65C, the yeast fitness is at most 0.5. As for U8C U28G C46G C49U A69C, the figure is at most 0.5; as for U8G A37C G68A, at most 0.5; as for G9A A36G G67C, 0.664. As for U8G C62U U64A G67C, the figure is 0.603; as for U8G A20G U47G A57G, 0.654.

Regarding U8C G10C A42G A43G C55U, the yeast fitness is 0.724. Turning to G9A A20G A21U, the yeast fitness was determined as 0.57. The same measure for U8G A14G A21G C27A U35A C62A A65C: at most 0.5; for U8C G12C U32G A42U: at most 0.5; for G9A C22A: 0.919. As for G9A C22U, the figure is 1.04; as for G9A C22G, 0.869. The same measure for U8G A43C C61U: at most 0.5; for U8C U16C C61G A69C: at most 0.5. As for G9A C11U A36C G48C, the yeast fitness was at most 0.5. The same measure for U8C G44A: 1.01; for G9A C11A G58C: at most 0.5. The same measure for U8G C62G: 0.533; for U8G G12A U13G C22G C24G A36G A37C A57U G68C: 0.589; for U8G C11U U16C A42U: 0.749. As for G9A C24A C55A, the figure is at most 0.5; as for G9A A37G A57U C66U, at most 0.5; as for U8G U32C C66U, at most 0.5. U8C G44A C55U: the yeast fitness is at most 0.5. With U8G C24U, the yeast fitness stood at 0.626. As for U8G A21C A43U U59A G63A, the figure is at most 0.5.

Turning to U8G U47G C49A A69U, the yeast fitness was at most 0.5. The same measure for G9A A40C G68A: at most 0.5; for G9A A21U C24G U28A C60G A70C: at most 0.5; for G9A C22U C30G C61U A70U: at most 0.5.

In the case of G9A A65C, the yeast fitness worked out at 0.93. As for G9A C11G C24G C27A U28C A65U, the figure is at most 0.5; as for G9A A21C G25C, 0.565; as for G9A A14G C29U U32A A43U, at most 0.5. The same measure for U8G C46A C55A: at most 0.5. As for G9A A37C A45U, the figure is at most 0.5; as for U8C G48C G52A C66A, at most 0.5.

As for G9A C11A C22G U35C, the yeast fitness is at most 0.5. The same measure for G9A C22A C55U: 0.626; for G9A A40U: 1.06; for U8C U32C C46G G67C: at most 0.5. For the variant U8C G23A A65C, the yeast fitness was found to be 0.571.

Turning to U8G G9U C30A C61A, the yeast fitness worked out at 0.539.

On to G9A A21G C29G C31A C34G, for which the yeast fitness is at most 0.5. The same measure for U8C G51A C62A: at most 0.5; for U8G C46G G52A: at most 0.5; for U8C G44C C60G: 0.53. As for U8G U35G A70C, the figure is 0.536; as for G9A A14C C55U, at most 0.5; as for G9A C24G C49U C55G G58A, at most 0.5. As for G9A C22U U26A A43U A65U, the figure is at most 0.5; as for U8C U16C A69C, 0.709; as for U8G U28A C34A C66A, at most 0.5. As for U8C U16C A65G, the yeast fitness turned out to be 0.707.

As to G9A A40C A70U, the yeast fitness stood at 0.74. The same measure for U8G G10C A20G U59C G67A: at most 0.5. As for U8C G50A, the figure is 0.773; as for G9A A21U G48C C55A C66G G67C, at most 0.5. The same measure for G9A A21G C33A C62U G63C A70C: at most 0.5; for G9A C11U C29A U53G: at most 0.5. For G9A C11U C31U U59A, the yeast fitness is at most 0.5. The same measure for G9A C11U A15C A20G G48A C60G: 0.662; for U8G U26C C60U: at most 0.5. As for U8C G23A G44C A45U C49A, the figure is at most 0.5; as for G9A C22G C31U A65C C66A, at most 0.5. As for G9A C24A U59A, the figure is at most 0.5; as for U8C U16C, 0.861. For the variant U8C G18C A20U C49G, the yeast fitness was at most 0.5. The same measure for U8G A20G C60G C61A: at most 0.5; for U8C U16C A21C C49A G58A C66U G68A: at most 0.5. The same measure for U8C G44A U53C C55U A70U: at most 0.5; for U8C U13A C22A A42U: at most 0.5; for U8G A21G G23A U64C: at most 0.5. The same measure for U8G A21U G56A: at most 0.5; for U8C U16A A21U C24G G48C: at most 0.5. Take U8C G10A A40G: the yeast fitness stood at 0.551.

For the variant U8C U13A C24U C29G C33A U47A C55U A65C A69G, the yeast fitness is at most 0.5. The same measure for U8G A21C G50A G56A: at most 0.5; for U8G C22G G48A C60A U64C A69C: 0.561; for U8C U19G A45C: at most 0.5. As for U8C U16A C27U C55G, the figure is 0.691; as for G9A A37G, 0.795. Take U8C G18C C27A C33U A65C A69C: the yeast fitness was at most 0.5. The same measure for U8G A14C G17C C61G: at most 0.5; for G9A A40U A65U: 0.718; for U8C G51C G58C: at most 0.5. As for G9A A57C, the figure is 0.591; as for U8G A43C G51A, at most 0.5. In the case of G9A C24G, the yeast fitness stood at 0.594.

Turning to U8C U19A C31A G41C A45G G50C C62U, the yeast fitness is at most 0.5.

For the variant U8G A45U G50A A69C, the yeast fitness is at most 0.5. On to U8G G41A, for which the yeast fitness turned out to be 0.642. As for U8G G41C, the figure is 0.657; as for G9A C11G U19C G67A, at most 0.5. The same measure for G9A C22U C30U: 0.519; for U8G G12A A37C A43U C66A A70C: 0.597. Take U8G C34G: the yeast fitness was at most 0.5.

Regarding G9A C24G U35C C49U C61G, the yeast fitness was at most 0.5. Consider U8C G48C G63C A70C, for which the yeast fitness was at most 0.5.

With G9A A36U G51A C61G, the yeast fitness is at most 0.5.

G9A C24G G41C U53C G58U: the yeast fitness was at most 0.5.

With U8G C11A C24A C29A C34U C61G A65C, the yeast fitness is at most 0.5. As for U8C U28C C30G C31G A65C, the figure is at most 0.5; as for G9A A42G C62A, at most 0.5; as for U8C U13G C22U, 0.529. The same measure for U8C G18C G50A C60U: 0.546. As for U8G A40U G52A A69U, the figure is at most 0.5; as for G9A A15U A20G G44C C61U, at most 0.5; as for U8C G12A C31G A40C A45C G48C, at most 0.5.
